Screens: PubChem, several laboratories
Rows were chosen to be rich in hits. Some 6.9% of all compounds tested hit in one or more screens of this group.
PostGolgi ctrl: growth inhibition of yeast control strain, primary screen, counter-screen for post-Golgi transport modulator project | efflux-deficient yeast background strain, growth absorbance A615, 16 h | inhibition, % at 10 µM | 98,000 tested, 5% active | AID 738, 2007
tolC growth inh: growth inhibitors of E. coli tolC mutant, primary screen, strain BW25113 ΔtolC::kan, 384-well | OD615 | growth inhibition, % at 10 µM (by protocol) | 65,000 tested, 2.2% active;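 active = growth inhibition at or above a cutoff equal to the mean over every tested compound plus 3 SD, cut at about 60% in these data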;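 also: growth measured after 20 h incubation at 37 °C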
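Doses: one dose of 10 µM final / Material: E. coli BW25113 ΔtolC::kan, tolC deletion mutant strain / Buffer or medium: LB with kanamycin 50 µg/mL / Evaluation: percent growth inhibition / Detection: optical density read at 615 nm / Incubation: 37 °C, 20 h exposure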
Pyk2 oligo antag: antagonists of Pyk2 self-association, primary screen, Q293 cells, FERM NanoBiT luminescence, HTS | Protein-tyrosine kinase 2-beta (Homo sapiens), Q14289 | active compounds read low | z-score (the deposit names both 25 µM and 10 µM) | 99,000 tested, 0.83% active | AID 1347419, 2020;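 active = Z-score of -3 or lower, scaled per plate to the spread of control and sample wells; inactive = z-score above -3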;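 also: negative z-score means lost luminescence so less FERM oligomerization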
Candida biofilm: clotrimazole potentiators killing Candida biofilms, primary screen, with clotrimazole, Alamar Blue; C. albicans biofilm + clotrimazole; inhibition, % at 6 µM; 85,000 tested, 0.14% active;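 active = inhibition above 20%; inactive = inhibition below 20%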;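 also: preformed 24 hr biofilms exposed to compound for 48 hr; 0% = biofilm without compound and 100% = blank killed by clotrimazole plus chlorhexidine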
FAK inh: FAK kinase inhibitors, primary screen, biochemical. biochemical FAK kinase activity assay. inhibition, %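 (tested at 7 µM)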. 97,000 tested, 0.84% active. AID 727, 2007; in the data active = inhibition above about 19%;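 also: 0% = DMSO and 100% = reference compound high control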
Target sequence (Q05397 whole entry, looked up): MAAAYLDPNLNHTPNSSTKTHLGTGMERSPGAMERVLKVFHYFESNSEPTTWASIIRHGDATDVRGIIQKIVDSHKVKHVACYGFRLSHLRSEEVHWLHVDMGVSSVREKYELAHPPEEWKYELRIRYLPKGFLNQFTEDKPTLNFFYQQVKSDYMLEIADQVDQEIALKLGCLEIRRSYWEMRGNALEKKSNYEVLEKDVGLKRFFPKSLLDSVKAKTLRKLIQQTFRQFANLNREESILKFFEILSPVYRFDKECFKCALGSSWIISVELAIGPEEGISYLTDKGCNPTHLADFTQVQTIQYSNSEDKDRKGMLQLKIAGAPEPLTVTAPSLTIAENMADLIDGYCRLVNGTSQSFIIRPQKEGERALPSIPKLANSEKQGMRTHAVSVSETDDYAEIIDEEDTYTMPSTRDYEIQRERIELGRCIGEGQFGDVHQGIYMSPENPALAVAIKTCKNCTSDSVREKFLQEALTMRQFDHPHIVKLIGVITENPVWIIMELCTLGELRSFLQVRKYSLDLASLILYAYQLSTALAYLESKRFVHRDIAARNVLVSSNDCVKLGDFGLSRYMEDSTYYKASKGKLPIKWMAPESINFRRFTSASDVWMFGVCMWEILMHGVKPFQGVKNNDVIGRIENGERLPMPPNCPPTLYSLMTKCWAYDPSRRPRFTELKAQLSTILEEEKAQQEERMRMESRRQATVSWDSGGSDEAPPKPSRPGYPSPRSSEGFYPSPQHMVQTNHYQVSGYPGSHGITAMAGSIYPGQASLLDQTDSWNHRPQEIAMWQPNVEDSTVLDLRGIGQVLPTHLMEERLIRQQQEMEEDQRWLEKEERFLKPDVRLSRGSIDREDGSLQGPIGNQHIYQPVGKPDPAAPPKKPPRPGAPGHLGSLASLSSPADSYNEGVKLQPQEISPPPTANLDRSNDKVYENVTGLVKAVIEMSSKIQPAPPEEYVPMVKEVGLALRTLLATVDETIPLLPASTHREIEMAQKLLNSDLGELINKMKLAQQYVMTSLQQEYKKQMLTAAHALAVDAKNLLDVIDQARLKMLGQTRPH
PostGolgi yeast: phenotypic screen on post-Golgi transport, primary screen; inhibition, % at 10 µM; 98,000 tested, 0.9% active; post-Golgi transport phenotypic cell assay;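 also: yeast cells grown in 1536-well plates; yeast grown about 18 h at 30C before absorbance read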
* marks the source's active call; other numbers are inactive results; . = not tested or not shown. Rule as the data show it, unless noted: active = inhibition above about 30%; inactive = the rest.

SMILES | PostGolgi ctrl | tolC growth inh | Pyk2 oligo antag | Candida biofilm | FAK inh | PostGolgi yeast
COC(=O)CN(Cc1ccco1)S(=O)(=O)c1ccccc1 | 5 | -3 | 1.2 | 0 | 4 | -6
Cc1ccc(-c2nnn(CC(=O)N(Cc3cccs3)C(C(=O)NC(C)(C)C)c3ccco3)n2)o1 (stereo unspecified) | 24 | 69* | -1.2 | 15 | -4 | -6
COCCNC(=O)C(c1cccs1)N(Cc1cccs1)C(=O)Cn1nnc2ccccc21 (stereo unspecified) | . | . | -0.22 | 10 | -2 | .
COc1ccc(OC)c2c(C)cc(NCCN3CCOCC3)nc12 | 0 | 2 | 1.2 | 6 | -2 | 7
Nc1cc(C(=O)O)ccc1Nc1ccc(F)c(F)c1 | 25 | -1 | -0.65 | 2 | 1 | -20
CCCC(=O)Nc1ccc(C(=O)/C=C/c2ccc(SC)cc2)cc1 | 1 | . | -0.77 | . | 7 | -3
CCc1ccccc1-n1c(SCC(=O)Nc2ccc3c(c2)OCCO3)nc2[nH]ncc2c1=O | 7 | 23 | -2.3 | 5 | 4 | 0
COc1ccc(CN(C(=O)CN2C(=O)COc3ccccc32)C2CCCC2)c(OC)c1 | 26 | 71* | -2.6 | -2 | -1 | -4
C=CCN(C(=O)c1cccc(S(=O)(=O)N2CCN(C)CC2)c1)c1nc(-c2ccccc2)cs1 | 22 | . | 0.88 | . | 1 | 35*
CCCCOc1ccc(CNC(=S)N/N=C/c2ccc(OC)c(OC)c2)cc1 | 33* | . | 0.64 | . | -3 | -6
O=C(CSc1nc2c(sc3ccccc32)c(=O)n1Cc1ccccc1)NCC1CCCO1 (stereo unspecified) | 5 | . | -0.17 | -2 | 3 | -2
CCCCCCOC(=O)C(C#N)c1nc2ccccc2nc1N1CCCCC1 (stereo unspecified) | 0 | 1 | -0.45 | 4 | -1 | -4
CCN(CC)C(=O)CSc1nnc(-c2cc(OC)cc(OC)c2)o1 | 2 | 4 | -0.7 | 7 | 0 | -7
Cc1ccc(CSc2nc3ccccc3cc2C=O)cc1 | 38* | . | -0.18 | . | 2 | 75*
OC(CN1CCN(c2ccccc2)CC1)Cn1c2ccccc2c2ccccc21 (stereo unspecified) | 36* | . | -1.4 | 4 | 0 | -1
CCCSc1ncc(Cl)c(C(=O)Nc2ccc(S(=O)(=O)N3CC(C)OC(C)C3)cc2)n1 (stereo unspecified) | 21 | . | -1.4 | 0 | -1 | 39*
CCc1c(C(=O)Nc2ncn(Cc3cccc(C)c3)n2)csc1C | 14 | 62* | -1.1 | 10 | 1 | 4
COc1ccc(-n2c(Cc3cccn3C)nnc2SCC(=O)N2CCCc3ccccc32)cc1 | 0 | 21 | 0.3 | . | 7 | -3
CCOC(=O)C1CCCc2c1[nH]c1c(C(N)=O)cccc21 (stereo unspecified) | 34* | . | -0.14 | -4 | -2 | 7
CCCn1c(SCC(=O)Nc2nc3ccccc3s2)nc2c1c(=O)n(C)c(=O)n2C | 15 | . | -1.6 | -2 | 0 | -2
C=CCN(c1ccc(C(=O)N2CCCC2)cc1)S(C)(=O)=O | 39* | -7 | 1.7 | 4 | 1 | 5
O=C(CSc1nncs1)NC(=O)NCc1ccccc1 | -1 | -19 | -0.19 | 2 | . | 5
CCOc1ncccc1C(=O)Nc1ccc(Cl)cc1 | 6 | 18 | -0.58 | . | 3 | -6
Brc1ccc2c(c1)CNc1c(ncnc1N1CCOCC1)O2 | 2 | 12 | 0.41 | 5 | . | -17
FC(F)(F)c1cccc(-c2nnc(-c3ccccc3)c(N3CCOCC3)n2)c1 | 35* | . | -3.9* | . | 3 | 16
SMILES | PostGolgi ctrl | tolC growth inh | Pyk2 oligo antag | Candida biofilm | FAK inh | PostGolgi yeast
COc1ccc(-c2nnc(NC(=O)c3cc(Cl)ccc3Cl)o2)cc1 | 16 | 98* | . | 9 | -8 | 13
N#CCC1c2ccccc2CCN1C(=O)Nc1cccc(Cl)c1 (stereo unspecified) | 7 | . | -0.72 | . | 5 | 7
O=C(c1cc2nc(-c3ccco3)cc(C(F)(F)F)n2n1)N1CCN(c2ccccn2)CC1 | 8 | 22 | 0.64 | 9 | -1 | 12
CCOC(=O)C1=C(c2ccccc2)O/C(=C(/C#N)C(F)(F)F)S1 | 39* | . | . | -1 | 0 | 3
Cc1cc(C)c2nc(C(F)(F)F)nc(NCCCN3CCOCC3)c2c1 | 30 | . | -1.9 | 4 | 4 | 41*
CCOC(=O)C(CC)n1cnc2c(cnn2-c2ccc(Cl)cc2)c1=O (stereo unspecified) | -2 | -4 | 0.75 | 0 | 7 | 1
COc1ccc(Cl)cc1N1C(=O)CC(N2CCc3ccccc32)C1=O (stereo unspecified) | -7 | . | 0.36 | 10 | 2 | -5
O=C(c1cccc(S(=O)(=O)N2CCCCC2)c1)N1CCCCC1 | 38* | -11 | 0.63 | -4 | 2 | 13
O=C(N/N=C/c1ccco1)c1cc(-c2ccc3ccccc3c2)n[nH]1 | 43* | . | -0.25 | 0 | -2 | 13
CN(C1CCCCC1)S(=O)(=O)c1ccc(NC(=O)c2ccc(Br)o2)cc1 | 35* | 70* | -1.1 | 6 | -1 | -7
